Test results from ChEMBL document CHEMBL1828630, “Design, synthesis and vasorelaxant evaluation of novel coumarin-pyrimidine hybrids” (Bioorg Med Chem, 2011).

Tested on: Aorta; call rule not given here
Assay: Vasorelaxant activity in Wistar rat thoracic aortic ring assessed as inhibition of norepinephrine hydrochloride-induced contraction treated after noradrenaline challenge
Type: functional, tissue-based
Summary of the method: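 Aortic ring preparations held under resting tension below 2 g and allowed to stabilise for 2 h. Contraction to norepinephrine hydrochloride (10^-6 M) was recorded before and after exposure to increasing concentrations of test compound. Tension was measured isometrically. Compounds were taken from 0.01 M DMSO stocks, and DMSO-alone controls were run at matching concentrations. Activity was reported as IC50.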

[1] = Rattus norvegicus, Wistar, Aorta, read-out: IC50
[2] = Rattus norvegicus, Wistar, Aorta, read-out: pIC50 (converted)

SMILES | IC50 [1] | IC50 [2] | IC50
COc1ccc2ccc(=O)oc2c1C(=O)/C=C/c1ccc([N+](=O)[O-])cc1 | 700 µM |  | 
Cc1cc(=O)[nH]c(Nc2ccc3oc(=O)ccc3c2)n1 | 700 µM |  | 
COc1ccc2ccc(=O)oc2c1-c1cc(-c2ccc(C)cc2)nc(N)n1 | 932 µM | 1070 µM | 
N/C(=N/O)c1c(N)nc(Nc2ccc3oc(=O)ccc3c2)nc1-c1ccccc1 | 468 µM |  | 
Cc1cc(Cl)nc(Nc2ccc3oc(=O)ccc3c2)n1 | 468 µM |  | 
COc1ccc2ccc(=O)oc2c1C(=O)/C=C/c1cccs1 | 371 µM |  | 
COc1ccc2ccc(=O)oc2c1-c1cc(-c2cccs2)nc(N)n1 | 650 µM |  | 
COc1ccc2ccc(=O)oc2c1C(=O)/C=C/c1ccc(C(F)(F)F)cc1 | 374 µM |  | 
COc1ccc2ccc(=O)oc2c1-c1cc(-c2ccccc2)nc(N)n1 | 800 µM | 1250 µM | 
Cc1cc(-c2ccccc2)nc(Nc2ccc3oc(=O)ccc3c2)n1 |  |  | Not Active
N=C(N)Nc1ccc2oc(=O)ccc2c1 | 418 µM |  | 
Cc1nc(Nc2ccc3oc(=O)ccc3c2)nc(Cl)c1CCCl | 700 µM |  | 
COc1ccc2ccc(=O)oc2c1C(=O)/C=C/c1ccc(SC)cc1 | 705 µM |  | 
COc1ccc2ccc(=O)oc2c1-c1cc(-c2ccc([N+](=O)[O-])cc2)nc(N)n1 |  |  | Not Active
COc1cc2nc(N3CCN(C(=O)c4ccco4)CC3)nc(N)c2cc1OC [PRAZOSIN] | 487 µM |  | 
COc1ccc2ccc(=O)oc2c1C(=O)/C=C/c1ccc(C)cc1 |  |  | Not Active

SMILES | IC50 [1] | IC50 [2] | IC50
O=c1cc(O)nc(Nc2ccc3oc(=O)ccc3c2)[nH]1 | 816 µM |  | 
COc1ccc2ccc(=O)oc2c1-c1cc(-c2ccc(SC)cc2)nc(N)n1 | 1140 µM | 876 µM | 
COc1ccc2ccc(=O)oc2c1C(C)=O | 479 µM |  | 
N/C(=N/O)c1c(-c2ccccc2)nc(Nc2ccc3oc(=O)ccc3c2)[nH]c1=O | 466 µM |  | 
N#Cc1c(N)nc(Nc2ccc3oc(=O)ccc3c2)nc1-c1ccccc1 | 595 µM |  | 
COc1ccc2ccc(=O)oc2c1C(=O)/C=C/c1ccccc1 | 526 µM |  | 
CCN(CC)c1cc(C)nc(Nc2ccc3oc(=O)ccc3c2)n1 | 495 µM |  | 
COc1ccc2ccc(=O)oc2c1-c1cc(-c2ccc(C)o2)nc(N)n1 | 1230 µM |  | 
CCN(CC)c1ccc(-c2nc(Nc3ccc4oc(=O)ccc4c3)[nH]c(=O)c2C#N)cc1 | 421 µM |  | 
COc1ccc2ccc(=O)oc2c1-c1cc(-c2ccc(C(F)(F)F)cc2)nc(N)n1 | 1060 µM |  | 
N#Cc1c(-c2ccccc2)nc(Nc2ccc3oc(=O)ccc3c2)[nH]c1=O | 547 µM |  | 
COc1ccc2ccc(=O)oc2c1C(=O)/C=C/c1ccc(C)o1 | 566 µM |  | 
Nc1ccc2oc(=O)ccc2c1 | 532 µM |  | 
Cc1cc(C)nc(Nc2ccc3oc(=O)ccc3c2)n1 | 411 µM |  | 
O=c1ccc2cc(Nc3nc(Cl)cc(Cl)n3)ccc2o1 | 453 µM |  | 
